# Measurements from ChEMBL document CHEMBL4196141, “Improved Antibacterial Activity of the Marine Peptide N6 against Intracellular Salmonella Typhimurium by Conjugating with the Cell-Penetrating Peptide Tat11 via a Cleavable Linker” (J Med Chem, 2018).
# Activity calls are given as the source filed them. No cut-off for these calls is given here. Positions of bridges follow the written chain, without caps; N, C: chain ends. Residues, ends and D or L forms follow the SMILES beside them.
# Experiments:
# [1] = tested on: Salmonella typhimurium; assay: Antibacterial activity against Salmonella typhimurium ATCC 14028 using 1 hr cathepsin B pre-treated compound at pH 5 incubated for 16 to 18 hrs at by broth microdilution method; type: functional, Salmonella enterica subsp. enterica serovar Typhimurium; conditions: Salmonella enterica
# Method in brief: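 Cathepsin B (bovine spleen, 10 µg/mL) was added for 1 h at 37 °C, and the reaction was stopped with 9 volumes of MHB. MIC was then run by broth microdilution (5 × 10^5 CFU/mL, 16–18 h, 37 °C) in medium adjusted to pH 5.0.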
# [2] = Drug internalization in mouse RAW264.7 using FITC-labeled compound at 2 uM incubated for 2 hrs at 4 degC by flow cytometry; type: ADME, cell-based; conditions: raw264.7, 2 h
# [3] = tested on: Salmonella typhimurium; assay: Antibacterial activity against Salmonella typhimurium ATCC 14028 infected in ICR mouse model of peritonitis assessed as mouse survival at 1 umol/kg, ip dosed at 0.5 and 8 hrs post infection and measured daily for 7 days
# [4] = tested on: Salmonella typhimurium; assay: Antibacterial activity against Salmonella typhimurium ATCC 14028 infected in ICR mouse model of peritonitis assessed as reduction colony forming units in total peritoneal fluids at 1 umol/kg, ip dosed at 2 hrs post infection and measured after 10 hrs post dose; type: functional, Salmonella enterica subsp. enterica serovar Typhimurium
# Method in brief: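 Six-week-old female ICR mice (six per group) received ip S. Typhimurium ATCC14028 (5 × 10^5 CFU, 0.5 mL). Peptide was given ip 2 h post-infection and mice were killed 10 h after treatment. Peritoneum was lavaged with 5 mL ice-cold PBS and total CFU counted. For intracellular CFU, pelleted cells were treated with 100 µg/mL gentamicin for 1 h at 37 °C, washed, lysed and plated. PBS served as negative control, ciprofloxacin as positive.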
# [5] = Drug internalization in mouse RAW264.7 using FITC-labeled compound at 2 uM pre-incubated for 1 hr with tubulin polymerization inhibitor nocodazole followed by compound addition and subsequent incubation for 2 hrs by flow cytometry; type: ADME, cell-based; conditions: raw264.7, 2 h
# Method in brief: (§1)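 RAW264.7 cells were pretreated 1 h at 37 °C with 3 mM amiloride, 20 µM nocodazole, 6 µg/mL chlorpromazine or 5 mM MβCD. FITC-labeled peptide was then added for 2 h at 37 °C. Extracellular fluorescence was quenched with 0.4% Trypan blue and intracellular fluorescence read by flow cytometry against an untreated control.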
# [6] = Induction of hemolysis in mouse RBC at 100 uM incubated for 1 hrs at 37 degC; type: cell-based, Erythrocyte; conditions: red blood cells (erythrocytes), read-out: Activity
# Method in brief: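 Fresh mouse erythrocytes were washed three times in 0.9% NaCl, and an 8% suspension was incubated with peptide (2-fold dilutions, 100 to 0.3125 µM) for 1 h at 37 °C. Released hemoglobin was read at 540 nm. 1% Triton X-100 defined 100% lysis; polymyxin served as positive control and NaCl as negative.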
# [7] = tested on: Salmonella typhimurium; assay: Bactericidal activity against 2 hrs-gentamicin pre-exposed Salmonella typhimurium ATCC 14028 assessed as reduction colony forming units at 20 uM incubated for 10 hrs; type: functional, Salmonella enterica subsp. enterica serovar Typhimurium
# Method in brief: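 Macrophage protection assay. RAW264.7 cells (5 × 10^4/well, 24 h) were infected with S. Typhimurium ATCC14028 at MOI 10 for 1 h in DMEM/10% FBS, exposed to 100 µg/mL gentamicin for 2 h at 37 °C, and PBS-washed. Peptides in DMEM/10% FBS were added for 10 h. Cells were lysed with 0.1% Triton X-100 and CFU plated; log10 CFU reduction versus untreated cells. Three replicates; two independent experiments; one-way ANOVA with Tukey.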
# [8] = Drug internalization in mouse RAW264.7 using FITC-labeled compound at 2 uM pre-incubated for 1 hr with lipid rafts disruptor methyl-beta-cyclodextrin followed by compound addition and subsequent incubation for 2 hrs by flow cytometry; type: ADME, cell-based; conditions: raw264.7, 2 h; method in brief: as §1
# [9] = tested on: Salmonella typhimurium; assay: Antibacterial activity against Salmonella typhimurium ATCC 14028 infected in ICR mouse model of peritonitis assessed as reduction colony forming units in kidney at 1 to 2 umol/kg, ip dosed at 2 hrs post infection and measured after 10 hrs post dose relative to marine peptide N6; type: functional, Salmonella enterica subsp. enterica serovar Typhimurium; parameters: scale not given: the % may be the effect or the level left
# Method in brief: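 Female ICR mice, six weeks old (six per group), were infected ip with S. Typhimurium ATCC14028 (5 × 10^5 CFU, 0.5 mL). Peptide was given ip at 1, 1.5 or 2 µmol/kg 2 h post-infection. Mice were killed 10 h after treatment, and kidneys and spleens were homogenized in sterile PBS for CFU counts of translocated bacteria. PBS-treated mice served as negative control, ciprofloxacin-treated mice as positive.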
# [10] = tested on: Salmonella typhimurium; assay: Antibacterial activity against Salmonella typhimurium ATCC 14028 infected in ICR mouse model of peritonitis assessed as mouse survival at 2 umol/kg, ip dosed at 0.5 and 8 hrs post infection and measured daily for 7 days
# [11] = tested on: Salmonella typhimurium; assay: Antibacterial activity against Salmonella typhimurium ATCC 14028 assessed as microbial inhibition zone pretreated for 1 hr at 4 to 100 degC by inhibition zone assay; conditions: Salmonella enterica subsp. enterica serovar Typhimurium
SMILES,MIC [1] [µM],Drug uptake [2],Activity [3] [%],Activity [4] [log10CFU],Drug uptake [5],"hemolysis at 1 h, 100 µM [6] [%]",Activity [7] [log10CFU],Drug uptake [8],Activity [9] [%],Activity [10] [%],Activity [11]
CC(C)[C@H](NC(=O)CCCCCN1C(=O)CC(SC[C@H](N)C(=O)N[C@@H](Cc2ccc(O)cc2)C(=O)NCC(=O)N[C@@H](CCCNC(=N)N)C(=O)N[C@@H](CCCCN)C(=O)N[C@@H](CCCCN)C(=O)N[C@@H](CCCNC(=N)N)C(=O)N[C@@H](CCCNC(=N)N)C(=O)N[C@@H](CCC(N)=O)C(=O)N[C@@H](CCCNC(=N)N)C(=O)N[C@@H](CCCNC(=N)N)C(=O)N[C@@H](CCCNC(=N)N)C(=O)O)C1=O)C(=O)N[C@@H](CCCNC(N)=O)C(=O)Nc1ccc(COC(=O)NCC(=O)N[C@@H](Cc2ccccc2)C(=O)N[C@@H](C)C(=O)N[C@@H](Cc2c[nH]c3ccccc23)C(=O)N[C@@H](CC(N)=O)C(=O)N[C@H](C(=O)N[C@H]2CSSC[C@@H](C(=O)N[C@@H](Cc3cnc[nH]3)C(=O)N[C@@H](CCCNC(=N)N)C(=O)N[C@@H](CCCNC(=N)N)C(=O)N[C@@H](C)C(=O)N[C@@H](CC(N)=O)C(=O)O)NC(=O)[C@H](C(C)C)NC(=O)[C@H](CCCNC(=N)N)NC(=O)[C@H](C(C)C)NC(=O)CNC(=O)[C@H](CC(N)=O)NC(=O)[C@H](CCCNC(=N)N)NC(=O)[C@H](Cc3ccc(O)cc3)NC(=O)[C@H](C(C)C)NC2=O)C(C)C)cc1 (stereo not given in full),1.7,Not Active,66.7,1.87,Not Active,3.81,1.06,Active,81,,
CC(C)[C@@H]1NC(=O)CNC(=O)[C@H](CC(N)=O)NC(=O)[C@H](CCCNC(=N)N)NC(=O)[C@H](Cc2ccc(O)cc2)NC(=O)[C@H](C(C)C)NC(=O)[C@@H](NC(=O)[C@@H](NC(=O)[C@H](CC(N)=O)NC(=O)[C@H](Cc2c[nH]c3ccccc23)NC(=O)[C@H](C)NC(=O)[C@H](Cc2ccccc2)NC(=O)CN)C(C)C)CSSC[C@@H](C(=O)N[C@@H](Cc2cnc[nH]2)C(=O)N[C@@H](CCCNC(=N)N)C(=O)N[C@@H](CCCNC(=N)N)C(=O)N[C@@H](C)C(=O)N[C@@H](CC(N)=O)C(N)=O)NC(=O)[C@H](C(C)C)NC(=O)[C@H](CCCNC(=N)N)NC1=O (H-GFAWNVCVYRNGVRVCHRRAN-NH2; disulfide 7-16),1.62,Not Active,66.7,3.04,Not Active,2.05,2.01,Active,200,100,Active
